Data reported in ChEMBL document CHEMBL3045489, “Synthesis, fungicidal activity, and QSAR of a series of 2-dichlorophenyl-3-triazolylpropyl ethers” (J Agric Food Chem, 2000).
Converted amounts (≈) assume the structure as drawn. The source made the active and inactive calls. The calls are words filed in the database; no cut-off is given here.

What was measured:
Botrytis cinerea = test: Antifungal activity against Botryotinia fuckelianaassessed as inhibition of radial growth on potato dextrose; format: functional, organism-based
Procedure, shortened: (§1)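 Radial growth inhibition on potato dextrose or Czapek agar across 100-0.1 mg L-1. ED50 calculated for each compound.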

Cercospora beticola = test: Antifungal activity against Cercospora beticola assessed as inhibition of radial growth on potato dextrose; format: functional, organism-based; procedure, shortened: as §1
Fusarium graminearum = test: Antifungal activity against Fusarium graminearum assessed as inhibition of radial growth on potato dextrose; format: functional, organism-based; procedure, shortened: as §1
[1] = target: T1, Lanosterol 14-alpha demethylase (Mycosarcoma maydis, UniProt P49602); test: Inhibition of 14alpha-demethylase Ustilago maydis ATCC 14826 assessed as reduction in 14alpha-methylfecosterol; conditions: read-out: I50 (converted)
T1 sequence (P49602 whole entry): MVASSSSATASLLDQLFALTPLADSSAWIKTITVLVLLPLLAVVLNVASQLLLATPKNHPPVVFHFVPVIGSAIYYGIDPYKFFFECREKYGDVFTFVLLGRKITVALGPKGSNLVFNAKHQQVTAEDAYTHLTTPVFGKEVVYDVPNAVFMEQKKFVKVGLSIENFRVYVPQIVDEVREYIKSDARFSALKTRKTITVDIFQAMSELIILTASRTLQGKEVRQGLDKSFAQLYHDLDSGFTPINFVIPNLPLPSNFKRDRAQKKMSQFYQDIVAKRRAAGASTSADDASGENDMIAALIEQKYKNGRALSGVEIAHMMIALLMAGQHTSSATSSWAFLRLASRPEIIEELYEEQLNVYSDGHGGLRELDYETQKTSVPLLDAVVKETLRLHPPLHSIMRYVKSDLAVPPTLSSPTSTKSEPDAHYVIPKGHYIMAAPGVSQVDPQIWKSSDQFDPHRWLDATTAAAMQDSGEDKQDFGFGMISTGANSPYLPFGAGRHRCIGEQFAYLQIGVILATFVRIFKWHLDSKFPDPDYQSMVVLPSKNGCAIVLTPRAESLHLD
Procedure, shortened: (§2)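 Actively growing broth cultures of U. maydis ATCC 14826 were incubated 18 h with increasing compound concentrations. Sterols were then extracted and analysed, and 14α-demethyl and 14α-methyl sterols quantified.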

[2] = target: T2, Lanosterol 14-alpha demethylase (Mycosarcoma maydis) (UniProt P49602); test: Inhibition of 14alpha-demethylase Ustilago maydis ATCC 14826 assessed as reduction in obtusifoliol at 20 mg/ml (reference value: 0.7%); design: scale not given: the % may be the effect or the level left; procedure, shortened: as §2
T2 sequence (whole entry): T1 sequence (P49602 whole entry)

[3] = target: T2, Lanosterol 14-alpha demethylase (Mycosarcoma maydis); test: Inhibition of 14alpha-demethylase Ustilago maydis ATCC 14826 assessed as reduction in eburicol at 20 mg/ml (reference value: 3.4%); design: scale not given: the % may be the effect or the level left; procedure, shortened: as §2
Uromyces appendiculatus [4] = test: Fungicidal activity against Uromyces appendiculatus inoculated in Phaseolus vulgaris placed in growth room after 24 hr incubation assessed as direct protection after 6 to 10 days; format: functional
Procedure, shortened: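 Bean plants grown at 22 ± 1 °C, 80 ± 10% RH. Compound in acetone/water (1:4 v/v) with Tween 20 (0.4 mg mL-1) was sprayed on leaves until moist at 100 to 0.001 mg L-1. One day later leaves were inoculated with U. appendiculatus uredospores (1 × 10^5 spores mL-1), held 24 h at 22 ± 2 °C and 100% RH, then moved to the growth room. Scored at 6, 8 and 10 days as MIC.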

Oculimacula yallundae = test: Antifungal activity against Oculimacula yallundae assessed as inhibition of radial growth on potato dextrose; format: functional, organism-based; procedure, shortened: as §1
Bipolaris maydis = test: Antifungal activity against Cochliobolus heterostrophus assessed as inhibition of radial growth on potato dextrose; format: functional, organism-based; procedure, shortened: as §1
[5] = target: T2, Lanosterol 14-alpha demethylase (Mycosarcoma maydis); test: Inhibition of 14alpha-demethylase Ustilago maydis ATCC 14826 assessed as reduction in ergosterol at 20 mg/ml (reference value: 61%); design: scale not given: the % may be the effect or the level left; procedure, shortened: as §2
[6] = target: T2, Lanosterol 14-alpha demethylase (Mycosarcoma maydis); test: Inhibition of 14alpha-demethylase Ustilago maydis ATCC 14826 assessed as reduction in 14alpha-methylfecosterol at 20 mg/ml (reference value: 0.4%); design: scale not given: the % may be the effect or the level left; procedure, shortened: as §2
Ustilago maydis [7] = test: Antifungal activity against Ustilago maydis assessed as inhibition of radial growth on potato dextrose; format: functional, organism-based; conditions: Mycosarcoma maydis
Uromyces appendiculatus [8] = test: Fungicidal activity against Uromyces appendiculatus inoculated in Phaseolus vulgaris placed in growth room after 24 hr incubation assessed as disease cure after 24 hr of inoculation; format: functional
Procedure, shortened: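 Bean rust curative test with the same plants, spray formulation (acetone/water 1:4 with Tween 20), 100 to 0.001 mg L-1 range and U. appendiculatus inoculum (1 × 10^5 spores mL-1). Compound applied 24 h after inoculation. Read-out expressed as MIC.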

Podosphaera fuliginea [9] = test: Fungicidal activity against Podosphaera fuliginea inoculated in […] placed in growth room after 24 hr incubation assessed as direct protection after 6 to 10 days; format: functional
Pyrenophora teres = test: Antifungal activity against Pyrenophora teres assessed as inhibition of radial growth on potato dextrose; format: functional, organism-based
Podosphaera fuliginea [10] = test: Fungicidal activity against Podosphaera fuliginea inoculated in […] placed in growth room after 24 hr incubation assessed as disease cure after 24 hr of inoculation; format: functional
Ustilago maydis [11] = test: Antifungal activity against Ustilago maydis sporidia assessed as swollen, multicellular and branched sporidia at 0.25 to 50 mg/ml measured after 18 hr by light microscopy; format: functional, organism-based; conditions: Mycosarcoma maydis
Procedure, shortened: (§3)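 U. maydis sporidia grown in Coursen and Sisler broth and treated at 0.25 to 50 mg mL-1 for 18 h. Cell morphology and division examined by interference contrast (Nomarski) and fluorescence microscopy.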

Ustilago maydis [12] = test: Antifungal activity against Ustilago maydis sporidia assessed as cell division at 0.25 to 50 mg/ml by light microscopy; format: functional, organism-based; conditions: Mycosarcoma maydis; procedure, shortened: as §3

Structure (SMILES) | EC50 (Botrytis cinerea) [µg/mL] | EC50 (Cercospora beticola) [µg/mL] | EC50 (Fusarium graminearum) [µg/mL] | IC50 [1] [µM] | Activity [2] [%] | Activity [3] [%] | MIC (Uromyces appendiculatus [4]) [µg/mL] | EC50 (Oculimacula yallundae) [µg/mL] | EC50 (Bipolaris maydis) [µg/mL] | Activity [5] [%] | Activity [6] [%] | EC50 (Ustilago maydis [7]) [µg/mL] | MIC (Uromyces appendiculatus [8]) [µg/mL] | MIC (Podosphaera fuliginea [9]) [µg/mL] | EC50 (Pyrenophora teres) [µg/mL] | MIC (Podosphaera fuliginea [10]) [µg/mL] | Activity (Ustilago maydis [11]) | Activity (Ustilago maydis [12])
C=CCOCC(Cn1cncn1)c1ccc(Cl)cc1Cl (racemic) | 1.5 (≈ 4.8 µM) | 0.21 (≈ 0.673 µM) | 8.5 (≈ 27.2 µM) | 1.73 | 20.6 | 61.1 | 200 (≈ 641 µM) | 0.29 (≈ 0.929 µM) | 0.16 (≈ 0.512 µM) | 5.1 | 8.8 | 0.22 (≈ 0.705 µM) | 28 (≈ 89.7 µM) | 30 (≈ 96.1 µM) | 1.4 (≈ 4.48 µM) |  |  | 
FC(F)C(F)(F)OCC(Cn1cncn1)c1ccc(Cl)cc1Cl (stereo not drawn) [TETRACONAZOLE] | 1.2 (≈ 3.22 µM) | 0.12 (≈ 0.322 µM) | 4 (≈ 10.7 µM) |  |  |  | 25 (≈ 67.2 µM) | 0.45 (≈ 1.21 µM) | < 0.1 |  |  | 0.25 (≈ 0.672 µM) | 25 (≈ 67.2 µM) | 0.05 (≈ 0.134 µM) | 0.4 (≈ 1.07 µM) | 0.9 (≈ 2.42 µM) | Active | Active
